CXCR6 block – inhibitors of human CXCR6 receptor | O00574 | 360,000 tested, 0.36% active | inhibition, % at 20 µM | CHO-K1 PathHunter CXCR6 beta-arrestin, luminescence; in the data active means inhibition above about 34%, passing the limit was not always enough;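 further: antagonist mode with CXCL16 agonist at 10 nM final; 0% = 10 nM CXCL16 with DMSO and 100% = unstimulated wells without agonist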
HTR2A ag – agonists of mouse serotonin 5-HT2A receptor (HTR2A); 360,000 tested, 0.66% active; activation, % at 7.6 µM; CHO-K1 mHTR2A beta-arrestin complementation, luminescence; percent of 30 µM serotonin response; P35363; AID 624169;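 active means activation above a run cutoff, the mean activation of all tested compounds plus 3 SD, cut at about 14% in these data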;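 further: 0% = plate median of compound wells and 100% = 30 µM serotonin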
Target sequence (P35363 whole entry, looked up): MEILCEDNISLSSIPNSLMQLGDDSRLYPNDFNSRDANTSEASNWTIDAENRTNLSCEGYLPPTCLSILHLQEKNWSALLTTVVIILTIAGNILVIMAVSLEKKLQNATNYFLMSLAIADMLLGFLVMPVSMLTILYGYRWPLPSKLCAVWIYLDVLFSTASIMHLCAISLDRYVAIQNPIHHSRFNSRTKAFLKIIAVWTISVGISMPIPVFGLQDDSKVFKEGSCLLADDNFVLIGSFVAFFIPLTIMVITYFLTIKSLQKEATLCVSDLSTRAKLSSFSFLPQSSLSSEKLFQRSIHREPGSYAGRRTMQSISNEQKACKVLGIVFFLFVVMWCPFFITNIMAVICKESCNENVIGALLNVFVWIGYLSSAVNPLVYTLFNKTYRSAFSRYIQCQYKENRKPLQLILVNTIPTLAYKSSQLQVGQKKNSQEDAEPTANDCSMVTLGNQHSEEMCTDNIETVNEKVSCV
EBI2 block – blocks human EBI2 receptor beta-arrestin signaling. P32249. inhibition, % at 5 µM. EBI2 beta-arrestin recruitment, luminescence, 7a,25-OHC stimulated. AID 651636. 360,000 tested, 0.81% active; in the data active means inhibition above about 38%;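 further: enzyme fragment complementation signal reports receptor beta-arrestin coupling in cells; 0% = agonist plus DMSO wells and 100% = wells without agonist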
CCR6 antagonist – CCR6 (human) receptor antagonism | P51684 | CHO-K1 CCR6 PathHunter beta-arrestin, luminescence, CCL20-stimulated | inhibition, % at 20 µM | 340,000 tested, 0.49% active | AID 493098;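 active means compounds whose inhibition of the agonist-driven luminescence signal at 20 µM reaches about 50%, limit read from the data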;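 further: cells stimulated with CCL20 at 14 nM final; plate controls were DMSO with CCL20 for no effect and DMSO without agonist for full effect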
APJ antagonist – blocks the human apelin receptor APJ; CHO-K1 APJ beta-arrestin complementation, luminescence; inhibition, % at 20 µM; 330,000 tested, 0.32% active; AID 2521;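 active means inhibition above about 40% at 20 µM, limit read from the data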;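 further: cells challenged with 10 nM apelin-13 agonist together with compound; plate controls were apelin-13 plus DMSO wells for no effect and DMSO wells lacking apelin-13 for full effect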
APJ agonist – APJ receptor agonism; activation, % at 20 µM; AID 2520; P35414; CHO-K1 APJ PathHunter beta-arrestin, luminescence; 0% DMSO wells, 100% apelin; 330,000 tested, 0.11% active;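 active means activation more than six SD over the plate average, tested at 20 µM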;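 further: 0% = DMSO alone and 100% = apelin-13 at 10 nM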
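Material: CHO-K1 APJ beta-arrestin complementation cell line; Input: cell density 1000 per well; Incubation: compound stimulation 90 min at 25 °C, detection 60 min; Signal: luminescence from split beta-galactosidase complementation, Galacton Star/Emerald II substrate; Controls: DMSO-only wells as negative, 10 nM Apelin-13 as positive control.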
EBI2 antag conf – EBI2 (human) antagonism, single concentration confirmation; AID 651997; inhibition, % at 5 µM; shares compounds with EBI2 block; 2,400 tested, 29% active; EBI2 beta-arrestin luminescence, 7a,25-OHC antagonism;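 active means inhibition of at least 50%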
EBI2 ag – EBI2 agonism counter-screen; shares compounds with EBI2 block; EBI2-expressing cells, agonist mode, luminescence, 60 min; 0% vehicle, 100% 7α,25-dihydroxycholesterol control; 2,400 tested, under 10 active; AID 652000; activation, % at 5 µM;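 active means activation of at least 50%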
bGal counter – inhibits E. coli beta-galactosidase, counter-screen for EBI2 antagonists. shares compounds with EBI2 block. purified beta-galactosidase, luminescent Galacton Star, 15 min. inhibition, % at 5 µM. 2,400 tested, 1% active;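 active means replicate-average signal at least 3 plate SD below neutral wells, shown as high inhibition, flagging enzyme-inhibiting false positives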;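 further: 0% = DMSO wells with enzyme and 100% = wells lacking enzyme; higher means stronger loss of beta-gal luminescence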
* marks the source's active call; other numbers are inactive results; / = no result given. Most compounds without a hit are left out; they make up all but 2.2% or so of the library.

SMILES	CXCR6 block	HTR2A ag	EBI2 block	CCR6 antagonist	APJ antagonist	APJ agonist	EBI2 antag conf	EBI2 ag	bGal counter
CCOc1cc(S(=O)(=O)N2CCC(Cc3ccccc3)CC2)c(OCC)cc1-n1cnnn1	-0.9	4.6	45.3*	15.7	8.6	-6.2	21.8	0.7	4.5
CC1(C(=O)NCc2ccccc2)CN(S(C)(=O)=O)CC(=O)N1Cc1cccs1 (stereo not given)	/	-0.7	2.3	/	/	/	/	/	/
O=C1COc2ccc(-c3csc(=Nc4ccc(OC(F)F)cc4)n3CC3CCCO3)cc2N1 (stereo not given)	38.1	-5.6	69.9*	72.3*	26.1	-4.0	54.9*	-2.3	-14.6
CCOc1ccc(OCC)c(NC(=O)CN(c2ccc(OC)cc2)S(=O)(=O)c2c(C)noc2C)c1	4.3	-10.5	69.3*	12.0	-2.2	-1.6	21.5	0.0	1.1
CCOc1ccc(C(=O)C2CCN(C(=O)c3ccc([N+](=O)[O-])cc3)CC2)cc1	-12.6	0.8	84.1*	-4.2	-28.3	0.8	53.0*	-1.0	-5.4
COc1ccc(C(=O)C2CCN(C(=O)Nc3ccc(C)cc3)CC2)cc1	-7.9	-0.8	49.1*	-4.9	5.1	-3.2	15.0	1.3	3.4
COc1ccc(C(=O)CCC(=O)NCCc2c[nH]c3ccccc23)cc1	2.0	-3.6	12.0	8.1	7.1	-2.5	/	/	/
Cc1ccc(C)c(N2CCN(C(=O)c3ccc4nsnc4c3)CC2)c1	7.2	-5.7	47.1*	11.4	-8.3	-4.5	12.6	-0.4	-4.5
Cc1ccc(NC(=S)NCc2ccc3c(c2)OCO3)cc1	-4.5	-1.3	-8.2	-3.7	-19.3	0.9	/	/	/
Cc1[nH]c2ccc(C(=O)N3CCN(Cc4ccccc4)CC3)cc2c1C	-8.0	-5.5	64.8*	5.5	-13.4	-0.6	40.3	3.0	5.6
Cc1ccccc1N1C(=O)c2sc3nc4c(c(=O)n3c2C1=O)CCC4	3.8	6.2	-2.7	-3.3	11.8	-1.3	/	/	/
Cc1ccc(NS(=O)(=O)c2ccc(NC(=O)CN(c3cc([N+](=O)[O-])ccc3C)S(C)(=O)=O)cc2)c(C)c1	5.4	0.6	75.2*	17.6	-11.4	1.8	22.4	-1.7	-2.2
O=C(NN=Cc1cc([N+](=O)[O-])ccc1O)c1cccc2ccccc12	14.8	-2.7	8.8	49.2	/	/	/	/	/
Cc1cccc(C)c1NC(=O)C(c1ccccc1)N1CCC(c2ccccc2)CC1 (stereo not given)	/	-1.9	15.8	/	/	/	/	/	/
FC(F)(F)c1ccc(Oc2ccc3cc(Br)ccc3c2)nc1	-9.6	4.2	83.7*	7.0	2.5	-1.3	47.6	0.9	6.7
O=[N+]([O-])c1ccc(C=CC=Cc2ccccc2)cc1	1.5	-0.3	0.6	/	/	/	/	/	/
Nc1ccccc1N=Cc1ccc(-c2cccc(Cl)c2)o1	25.2	1.1	42.1*	11.4	-8.0	8.9	33.2	-1.3	-8.3
Cc1ccc2nc(C(C)(C)C)c(Cc3cccc(F)c3)n2c1	6.7	-7.8	3.2	/	/	/	/	/	/
COc1cc2nc(C3CCC3)nc(N3CCN(c4ccccc4OC)CC3)c2cc1OC	8.7	2.8	46.2*	14.0	-6.7	2.8	36.1	1.7	-5.9
CCCSc1ccc(-c2nn(-c3ccccc3)cc2/C=C(/C#N)C(=O)N2CCOCC2)cc1	8.8	0.6	50.2*	19.7	-16.4	-0.4	31.9	1.1	-0.4
Cc1occc1-c1nnc(SCC(=O)NCCc2ccccc2)n1C(C)c1ccccc1 (stereo not given)	5.8	1.6	50.6*	11.9	-9.4	1.9	27.4	-1.5	-11.5
CC(=O)c1ccc(NC(=O)C(C)n2nc(-c3ccccc3)c3cc(Cl)ccc32)cc1 (stereo not given)	-7.0	3.8	44.5*	0.1	13.2	1.1	6.7	-1.4	-7.1
Cc1ccc2oc(=O)c3cnn(CC(=O)N(CCC(C)C)Cc4ccco4)c3c2c1	3.2	1.8	86.5*	6.5	2.8	3.1	76.2*	1.7	-1.8
CN(C)C(CNC(=O)C1CCN(C(=O)/C=C/c2ccccc2)CC1)c1ccccc1 (stereo not given)	-4.2	-5.6	72.2*	14.2	18.4	0.7	41.8	0.8	3.2
CN(Cc1ccccc1)S(=O)(=O)c1ccc(Cl)c(C(=O)N2CCOCC2)c1	4.1	4.5	-6.5	/	/	/	/	/	/
SMILES	CXCR6 block	HTR2A ag	EBI2 block	CCR6 antagonist	APJ antagonist	APJ agonist	EBI2 antag conf	EBI2 ag	bGal counter
COc1ccc(C(=O)Nc2ccc(O)c3c(=O)cc(-c4cccc(Cl)c4)oc23)cc1	6.3	2.0	44.0*	23.3	23.7	-6.1	20.9	0.2	6.1
Cc1ccc(OCC(=O)N2CCN(C(=O)Cc3ccccc3)CC2)cc1	1.4	5.5	57.7*	-25.8	7.0	-1.4	49.4	-1.5	-4.3
Cc1ccc(S(=O)(=O)N(C)c2ccc(C(=O)NCC(c3ccccc3)N3CCCC3)cc2)cc1 (stereo not given)	17.4	-13.5	1.7	/	/	/	/	/	/
CC1CN=C(NS(=O)(=O)c2ccccc2)N1 (stereo not given)	7.4	-2.5	-1.2	/	/	/	/	/	/
COc1ccc(CN2CCN(Cc3ccccc3F)CC2)c(OC)c1	14.6	-1.5	5.5	15.4	10.8	-2.3	/	/	/
Cc1ccc(S(=O)(=O)N2CCCCC2)cc1NCC(=O)Nc1ccc(Br)cc1F	-15.4	1.5	-4.8	/	/	/	/	/	/
Oc1c(C(c2ccccc2)N2CCCCC2)ccc2ccccc12 (stereo not given)	-1.7	6.5	-38.0	/	/	/	/	/	/
OCC[C@@H]1C[C@H](O)[C@@H](O)[C@]2(OCc3ccc(CO)cc32)O1	-0.3	9.1	-10.2	/	/	/	/	/	/
Cc1ccc(S(=O)(=O)N2CCC(C(=O)OCCOc3ccccc3)CC2)cc1C	-8.6	1.1	45.5*	12.6	10.4	-4.1	40.2	-1.5	-20.1
Cc1ccccc1CN(c1ccc(C(=O)Nc2ccccc2C(=O)NCc2ccco2)cc1)S(C)(=O)=O	-1.3	3.4	57.9*	6.9	-1.1	-0.9	13.4	-0.9	-16.1
COCCNC(=O)C1(C)CCCN(C(=O)c2ccc(C(F)(F)F)cc2)C1 (stereo not given)	-1.9	4.0	0.5	/	/	/	/	/	/
CCOc1ccc(N2CC(=O)SC2=S)cc1	2.9	-0.4	12.4	18.8	11.2	1.3	/	/	/
CC(=O)c1sc(NC(=O)c2ccc(F)c(S(=O)(=O)N3CCOCC3)c2)nc1C	1.5	5.5	3.7	8.2	5.2	-3.8	/	/	/
O=C(CSc1ccc(Br)cc1)Nc1ccccc1N1CCOCC1	-2.9	-3.5	43.0*	10.0	1.6	-6.8	41.9	0.8	6.1

Source: PubChem (several laboratories)
